In the library only some 3.5% were active in any assay of this set; here they are far more common.
RGS4 act: RGS4 potentiation or activation; HEK293 M3R/inducible RGS4, carbachol calcium flux Fluo4; hits give low values; B-score at 10 µM; hit rate 0.92% among 310,000;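 active means B-score of the integrated calcium signal more than 4 SD below the library mean, with starting fluorescence not abnormally high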;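 further: negative B-score means reduced calcium response which marks RGS4 activation or potentiation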
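Assay system: HEK293 FlpIn-TREx cells, stable M3R, doxycycline-inducible RGS4 / Probe or stimulus: carbachol, ECmax concentration / Times: overnight RGS4 induction, 30 min dye load 37 °C, 20 min compound RT / Signal: kinetic calcium fluorescence imaging with Fluo4-AM dye, 2 µM / Measure: Agonist-evoked peak-minus-minimum fluorescence over baseline, integrated ratio, B score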
RGS4 block: inhibitors of human RGS4; HEK293 M3R/RGS4 inducible, Fluo-4 calcium flux; hits give high values; triggered by carbachol at its EC20; P49798; hit rate 0.45% among 310,000; B-score at 10 µM; AID 463165;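 active means B-score, a plate-corrected calcium signal, over three deviations above library mean, with baseline fluorescence within five deviations of library mean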;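 further: RGS4 expression induced by doxycycline in cells with stable M3 receptor; B-score is computed from the integrated fluorescence ratio over baseline after carbachol; higher B-score means a larger calcium signal and so more RGS4 inhibition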
Target sequence (P49798 whole entry, looked up): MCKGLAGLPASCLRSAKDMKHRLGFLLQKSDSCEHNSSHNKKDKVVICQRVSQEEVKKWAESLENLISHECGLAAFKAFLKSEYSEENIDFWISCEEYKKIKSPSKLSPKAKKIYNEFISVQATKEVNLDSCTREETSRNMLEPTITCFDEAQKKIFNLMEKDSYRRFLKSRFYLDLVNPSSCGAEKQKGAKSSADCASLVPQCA
MrgX1 ag: activates human MrgX1 receptor signaling | MrgX1-HEK293 cells, Fluo-4 calcium fluorescence, agonist mode; hits give high values | B-score at 10 µM | hit rate 0.44% among 310,000 | Q96LB2;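 active means calcium response B-score plate-corrected fluorescence ratio at least 3 library SD, with starting fluorescence B-score inside 5 SD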
Target sequence (Q96LB2 whole entry, looked up): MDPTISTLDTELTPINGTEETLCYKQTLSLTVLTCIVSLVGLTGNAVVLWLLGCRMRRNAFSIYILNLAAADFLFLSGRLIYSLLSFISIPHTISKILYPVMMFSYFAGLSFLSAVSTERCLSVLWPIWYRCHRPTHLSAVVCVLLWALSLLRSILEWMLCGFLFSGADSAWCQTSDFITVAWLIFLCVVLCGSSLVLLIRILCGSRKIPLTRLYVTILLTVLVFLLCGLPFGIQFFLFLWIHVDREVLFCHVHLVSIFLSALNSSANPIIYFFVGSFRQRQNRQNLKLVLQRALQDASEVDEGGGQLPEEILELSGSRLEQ
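Test system: HEK293 cells stably expressing human MrgX1 receptor; Input: fifteen thousand cells per well; Dosing: compound delivered in addition one of three; Schedule: overnight seeding, then 1 h dark dye loading; Technique: Fluo-4 NW calcium fluorescence; Measure: B-scored fluorescence response ratio; Controls: positive and negative controls per plate.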
MrgX1 PAM: human MrgX1 positive allosteric modulation, primary screen; B-score at 10 µM; hit rate 0.63% among 310,000; MrgX1-HEK293, Fluo-4 calcium flux, FDSS; hits give high values;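 active means plate-corrected calcium response at least 3 library SD above typical, normal starting fluorescence, not activating the receptor alone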;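 further: compound read alongside a low EC10 to EC30 dose of BAM8-22 agonist; peak minus trough fluorescence over baseline measured at the second addition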
MrgX1 antag: blocks BAM8-22 activation of human MrgX1 receptor | MRGX1-HEK293 calcium flux, Fluo-4, BAM8-22 antagonism; hits give low values | B-score at 10 µM | hit rate 1.3% among 310,000;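 active means calcium-response B-score plate-corrected more than 3 library SD below zero, starting fluorescence within 5 deviations, no agonist response on first addition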;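 further: peak minus trough fluorescence over baseline after final BAM8-22 challenge near maximal dose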
RGS4 act valid: confirmation of RGS4 activators. shares compounds with RGS4 act. inhibition, % at 10 µM. hit rate 89% among 1,100. HEK293 M3R/RGS4 inducible, carbachol calcium flux Fluo4. AID 602282;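 active means inhibition above 3 SD of the buffer control wells, cut at about 41% in these data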;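 further: signal is the integrated peak-minus-minimum Fluo4 fluorescence over baseline ratio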
RGS4 act ctr: activity in cells without induced RGS4 expression | shares compounds with RGS4 act | HEK293 M3R non-induced RGS4, Fluo4 calcium flux; after carbachol challenge at its EC90 | inhibition, % at 10 µM | hit rate 82% among 1,100;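 active means inhibition exceeding 3 SD of buffer-only control wells, cut at about 26% in these data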;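 further: percent drop in integrated peak-minus-baseline over baseline Fluo4 ratio after carbachol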
* marks the source's active call; other numbers are inactive results.

Cc1cc(C)c[n+](C(C)C(=O)c2ccc(Cl)cc2)c1 (stereo not drawn) was read as RGS4 act inactive, RGS4 block inactive, MrgX1 ag inactive, MrgX1 PAM inactive and MrgX1 antag inactive.
NC(=O)CC(NC(=O)c1cccc(Br)c1)c1ccc(NC2CCN(Cc3ccccc3)CC2)c([N+](=O)[O-])c1 (stereo not drawn) was read as RGS4 act inactive, RGS4 block inactive, MrgX1 ag inactive, MrgX1 PAM inactive and MrgX1 antag inactive.
For O=C1CCCCN1CCCC(=O)N1CCCC(Nc2ccccc2)C1 (stereo not drawn) the results were RGS4 act inactive, RGS4 block inactive, MrgX1 ag inactive, MrgX1 PAM inactive and MrgX1 antag inactive.
Cn1ccnc1C1CCCCN1Cc1nc(-c2ccc3c(c2)OCO3)no1 (stereo not drawn) was read as RGS4 act -7.8*, RGS4 block inactive, MrgX1 ag inactive, MrgX1 PAM inactive, MrgX1 antag inactive, RGS4 act valid 86* and RGS4 act ctr 62*.
For CCOC(=O)N1CCC(=NNc2ccnc3cc(Cl)ccc23)CC1 the results were RGS4 act inactive, RGS4 block inactive, MrgX1 ag inactive, MrgX1 PAM inactive and MrgX1 antag inactive.
Cc1ccc(NC(=O)c2cc(C(C)(C)C)nn2Cc2ccccc2)cc1 was read as RGS4 act -7.6*, RGS4 block inactive, MrgX1 ag inactive, MrgX1 PAM inactive, MrgX1 antag inactive, RGS4 act valid 95* and RGS4 act ctr 82*.
Screening CN(CC(=O)Nc1cccc(F)c1)C(=O)c1cc(-c2cccs2)nn1-c1ccccc1 returned RGS4 act -9.6*, RGS4 block inactive, MrgX1 ag inactive, MrgX1 PAM inactive, MrgX1 antag inactive, RGS4 act valid 76* and RGS4 act ctr 43*.
C/C(=C\C=C(C#N)C#N)c1cc(C#N)c(N)o1 was read as RGS4 act -8.3*, RGS4 block inactive, RGS4 act valid 62* and RGS4 act ctr 57*.
NCCCC(=O)N1c2ccccc2Sc2ccc(Cl)cc21 was read as RGS4 act -7.9*, RGS4 block inactive, MrgX1 ag inactive, MrgX1 PAM inactive, MrgX1 antag inactive, RGS4 act valid 91* and RGS4 act ctr 85*.
Cc1ccc(Sc2ccc(N)cc2C#N)cc1 was read as RGS4 act -8.8*, RGS4 block inactive, MrgX1 ag inactive, MrgX1 PAM inactive, MrgX1 antag inactive, RGS4 act valid 83* and RGS4 act ctr 42*.
Screening CC(C)(C)N(Cc1ccccc1)C(=O)c1ccc2c(c1)OCCO2 returned RGS4 act -9.2*, RGS4 block inactive, MrgX1 ag inactive, MrgX1 PAM inactive, MrgX1 antag inactive, RGS4 act valid 92* and RGS4 act ctr 54*.
`CC(C)Cc1nnc(NC(=O)C2CCCC2)s1` gave RGS4 act inactive, RGS4 block inactive, MrgX1 ag inactive, MrgX1 PAM inactive and MrgX1 antag inactive.
`CC(C)c1nc2sc3c(=S)nc[nH]c3c2c2c1CCC2` gave RGS4 act inactive, RGS4 block inactive, MrgX1 ag inactive, MrgX1 PAM inactive and MrgX1 antag inactive.
`N#Cc1nc(-c2ccc(F)cc2)oc1NCc1ccccc1` gave RGS4 act inactive, RGS4 block inactive, MrgX1 ag inactive, MrgX1 PAM inactive and MrgX1 antag inactive.
CCOc1cc(/C=C2\C(=O)N(c3ccc(C(N)=O)cc3)N=C2C)ccc1OC(=O)c1cccs1 was read as RGS4 act inactive, RGS4 block inactive, MrgX1 ag inactive, MrgX1 PAM inactive and MrgX1 antag inactive.
Screening NC(=O)C1CCN(C(=O)C2CCN(S(=O)(=O)c3ccccc3)CC2)CC1 returned RGS4 act inactive, RGS4 block inactive, MrgX1 ag inactive, MrgX1 PAM inactive and MrgX1 antag inactive.
Cc1c(CC(=O)O)c(=O)oc2c(C)c(OCc3ccccc3)ccc12 was read as RGS4 act inactive, RGS4 block inactive, MrgX1 ag inactive, MrgX1 PAM inactive and MrgX1 antag inactive.
CCOn1c(=O)c(-c2ccc(OC)cc2)[n+]([O-])c2ccccc21 was read as RGS4 act inactive, RGS4 block inactive, MrgX1 ag inactive, MrgX1 PAM inactive and MrgX1 antag inactive.
Screening Cc1ccc(C(OCC(C)(C)C[N+](C)(C)C)c2ccccc2)cc1 (stereo not drawn) returned RGS4 act -11*, RGS4 block inactive, MrgX1 ag inactive, MrgX1 PAM inactive, MrgX1 antag inactive, RGS4 act valid 88* and RGS4 act ctr 63*.
`Cc1ccccc1-c1n[nH]c(=S)n1/N=C/C=C/c1ccco1` gave RGS4 act -8*, RGS4 block inactive, MrgX1 ag inactive, MrgX1 PAM inactive, MrgX1 antag inactive, RGS4 act valid 89* and RGS4 act ctr 44*.
Screening CCOc1ccc(S(=O)(=O)N(CC(=O)NCc2ccncc2)c2ccc(C)cc2)cc1 returned RGS4 act inactive, RGS4 block inactive, MrgX1 ag inactive, MrgX1 PAM inactive and MrgX1 antag inactive.
C/C(=N\OC(=O)C1CC1)C1CC1c1ccc(F)cc1 (stereo not drawn) was read as RGS4 act inactive, RGS4 block inactive, MrgX1 ag inactive, MrgX1 PAM inactive and MrgX1 antag inactive.
CC[N+]1(C)CCC(=C2c3ccccc3CC(=O)c3sccc32)CC1 (stereo not drawn) was read as RGS4 act -11*, RGS4 block inactive, MrgX1 ag inactive, MrgX1 PAM inactive, MrgX1 antag -6.7*, RGS4 act valid 95* and RGS4 act ctr 84*.
For CCOC(=O)C1CCN(c2c(C(=O)c3ccccc3)cnc3ccc(CC)cc23)CC1 the results were RGS4 act -7.7*, RGS4 block inactive, MrgX1 ag inactive, MrgX1 PAM inactive, MrgX1 antag inactive, RGS4 act valid 90* and RGS4 act ctr 43*.
For CCN(CC)CCOC(=O)C1(c2ccccc2)CCCC1 the results were RGS4 act -9.1*, RGS4 block inactive, MrgX1 ag inactive, MrgX1 PAM inactive, MrgX1 antag inactive, RGS4 act valid 94* and RGS4 act ctr 93*.
For Cc1ccccc1CSc1nnc(-c2cccs2)n1Cc1ccco1 the results were RGS4 act inactive, RGS4 block inactive, MrgX1 ag inactive, MrgX1 PAM inactive and MrgX1 antag inactive.

Screening results as filed in PubChem BioAssay.
